# Assay outcomes deposited in PubChem BioAssay by Johns Hopkins Ion Channel Center.
# KCNK9 block – inhibitors of human KCNK9 two-pore domain potassium channel | HEK293 KCNK9, FluxOR thallium flux fluorescence; stronger effect = lower value | Q9NPC2 | B-score at 10 µM | actives 1.2% (n = 310,000);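 active means ratio B-score over 3 SD below the library mean, with starting fluorescence within 5 SD of its mean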;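 further: negative B-score means less thallium flux so channel inhibition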
# hERG protect – shields human hERG channel from block by proarrhythmic agents; CHO-hERG, FluxOR thallium flux, dofetilide IC70 present; activation (rescue from dofetilide block), less the hit threshold, % at 10 µM; actives 0.51% (n = 310,000); AID 1511;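 active means activation above the mean of controls blocked by dofetilide plus 5 SD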;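 further: thallium influx through hERG after potassium depolarization seen as dye fluorescence rise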
# Target sequence (Q12809 whole entry, looked up): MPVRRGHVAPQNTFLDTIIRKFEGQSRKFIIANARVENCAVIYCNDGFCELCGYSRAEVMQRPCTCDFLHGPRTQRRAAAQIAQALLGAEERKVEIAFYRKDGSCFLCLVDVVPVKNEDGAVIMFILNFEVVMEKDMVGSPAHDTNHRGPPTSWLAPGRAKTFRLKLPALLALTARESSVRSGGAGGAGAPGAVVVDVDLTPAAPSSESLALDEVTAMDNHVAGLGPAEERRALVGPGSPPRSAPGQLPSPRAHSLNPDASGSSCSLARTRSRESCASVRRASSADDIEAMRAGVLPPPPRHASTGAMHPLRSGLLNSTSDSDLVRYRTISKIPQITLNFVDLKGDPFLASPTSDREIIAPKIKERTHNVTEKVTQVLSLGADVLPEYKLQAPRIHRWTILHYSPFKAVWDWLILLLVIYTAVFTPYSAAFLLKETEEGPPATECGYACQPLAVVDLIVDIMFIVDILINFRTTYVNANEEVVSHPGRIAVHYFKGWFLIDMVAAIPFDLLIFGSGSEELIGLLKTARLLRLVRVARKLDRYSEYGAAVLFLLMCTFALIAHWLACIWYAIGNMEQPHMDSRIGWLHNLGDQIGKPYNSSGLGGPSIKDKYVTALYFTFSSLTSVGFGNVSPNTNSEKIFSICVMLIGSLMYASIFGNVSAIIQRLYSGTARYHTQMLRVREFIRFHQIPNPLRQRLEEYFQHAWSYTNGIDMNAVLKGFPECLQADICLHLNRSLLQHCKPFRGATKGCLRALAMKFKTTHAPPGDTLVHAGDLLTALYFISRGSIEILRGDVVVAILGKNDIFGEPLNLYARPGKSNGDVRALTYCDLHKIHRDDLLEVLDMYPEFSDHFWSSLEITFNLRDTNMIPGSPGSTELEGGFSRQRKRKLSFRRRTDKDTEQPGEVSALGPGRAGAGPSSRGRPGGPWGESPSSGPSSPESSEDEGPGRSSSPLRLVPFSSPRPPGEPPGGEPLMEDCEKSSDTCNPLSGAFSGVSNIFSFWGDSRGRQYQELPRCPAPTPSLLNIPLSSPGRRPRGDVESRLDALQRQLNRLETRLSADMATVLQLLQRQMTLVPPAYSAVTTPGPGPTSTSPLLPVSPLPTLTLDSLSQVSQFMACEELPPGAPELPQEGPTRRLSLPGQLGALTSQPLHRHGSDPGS
# KCNQ1 act – human KCNQ1 channel potentiation or activation; P51787; CHO-K1 KCNQ1, thallium flux FluxOR fluorescence; stronger effect = higher value; B-score at 10 µM; actives 0.35% (n = 310,000); AID 2648;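 active means fluorescence ratio B-score, a plate-corrected score, at least three library SD, with initial intensity B-score within 5 SD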
#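 System: CHO-K1 cells stably expressing KCNQ1 / Medium: assay buffer for compound exposure, DMSO matched across wells / Reagent: thallium- and potassium-containing depolarizing buffer / Compound: one concentration, matched DMSO / Incubation: 20 min compound pretreatment at room temperature / Measured by: kinetic FluxOR fluorescence, 10 s baseline plus 110 s post-stimulus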
# KCNK3 inh – human KCNK3 channel inhibition, primary screen; CHO-KCNK3 thallium flux, FluxOR fluorescence; stronger effect = lower value; O14649; B-score at 10 µM; AID 602410; actives 0.84% (n = 340,000);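 active means B-score under library mean minus 4 SD, starting fluorescence ratio at most library mean plus 5 SD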;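 further: more negative B-score means stronger inhibition of thallium flux through KCNK3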
# KCNQ1 block – inhibitors of human KCNQ1 potassium channel | B-score at 10 µM | actives 1.3% (n = 310,000) | P51787 | AID 2642 | CHO-K1 KCNQ1, FluxOR thallium flux fluorescence; stronger effect = higher value;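 active means compounds whose thallium flux B-score, printed positive for inhibition, exceeds three library SD while starting fluorescence stays within three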;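 further: channel opened by potassium depolarization with thallium stimulus after 20 min compound exposure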
# KCNK3 confirm – confirmation of human KCNK3 two-pore domain potassium channel inhibitors | shares compounds with KCNK3 inh | CHO-KCNK3 thallium flux, FluxOR fluorescence; 0% buffer, 100% carvedilol maximal block | ratio percent of control, % at 10 µM | actives 99% (n = 2,400);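 active means ratio percent of control, averaged over triplicates, above buffer control mean plus 5 SD, cut at about 64% in these data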;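 further: ratio is the fluorescence rise from min to max over baseline after thallium stimulus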
# KCNK3 uninduced – KCNK3 inhibitor counter-screen hit in non-induced cells; shares compounds with KCNK3 inh; non-induced KCNK3 parental cells, FluxOR thallium flux; stronger effect = lower value; thallium flux ratio (lower = more inhibition) at 10 µM; actives 40% (n = 2,400); AID 651747;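 active means thallium flux ratio, averaged over three wells, more than 5 SD below the buffer control mean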;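 further: host cells are CHO cells without KCNK3 induction; ratio is peak minus trough fluorescence over baseline then normalized to buffer controls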
# * marks the source's active call; other numbers are inactive results; i = inactive; nt = no result given. Rows were chosen to be rich in hits. Some 3.1% of all compounds tested hit in one or more screens of this group.
SMILES,KCNK9 block,hERG protect,KCNQ1 act,KCNK3 inh,KCNQ1 block,KCNK3 confirm,KCNK3 uninduced
Cc1ccccc1NS(=O)(=O)c1cc(C(=O)N2CCCC2)ccc1Cl,i,-7,i,i,i,nt,nt
O=C(CSc1n[nH]c(-c2ccncc2)n1)Nc1ccc(Cl)c(C(=O)O)c1,i,-10,i,i,i,nt,nt
CC(C)C[C@@H](CN(C)N=O)N(C[C@H](Cc1ccccc1)N(CCc1ccccc1)N=O)N=O,i,-13,i,i,i,nt,nt
Cc1sc2ncnc(N3CCC(C(=O)Nc4ccc(OC(F)F)c(Cl)c4)CC3)c2c1C,nt,nt,nt,-13*,nt,142*,0.14*
C[C@H](CO)N1C[C@H](C)[C@@H](CN(C)Cc2ccc(Cl)c(Cl)c2)Oc2c(NS(=O)(=O)c3cccs3)cccc2C1=O,nt,nt,nt,-14*,nt,127*,0.14*
C[C@H](CO)N1C[C@H](C)[C@@H](CN(C)S(=O)(=O)c2cccs2)Oc2ccc(NS(=O)(=O)c3ccc(F)cc3)cc2C1=O,nt,nt,nt,i,nt,nt,nt
COc1ccc(NC2CCCN(C(=O)CSc3ccccc3)C2)cc1 (centres undefined),i,-7,i,i,i,nt,nt
O=C(Nc1cccc(NC(=O)c2ccccc2Cl)c1)c1ccc(F)cc1,i,-5,i,-9.3*,i,95*,i
O=c1oc2cc(Oc3c([N+](=O)[O-])cc(C(F)(F)F)cc3[N+](=O)[O-])ccc2c2c1CCCC2,i,-21,i,-9.7*,11*,136*,0.14*
CCN1C(=O)C(CC(=O)Nc2ccc(OC)cc2)N(CCc2ccc(F)cc2)C1=S (centres undefined),i,-31,i,-9*,i,116*,i
CCCS(=O)(=O)c1c(S(=O)(=O)CCC)c2c(C(N)=O)cccn2c1C(=O)c1ccc(F)cc1,i,-20,i,-9*,i,109*,i
O=C(CN1CCCC1)N1c2ccccc2Sc2ccc(C(F)(F)F)cc21,i,-11,i,i,i,nt,nt
CCC(C)(C)NC(=O)CN(Cc1ccco1)C(=O)CCC(=O)Nc1nccs1,i,-5,i,i,i,nt,nt
Cc1nnc(NC(=O)CSc2nc(N)c(NC(=O)c3cccs3)c(=O)[nH]2)s1,i,-13,i,i,i,nt,nt
NC(=O)c1ccc(C(F)(F)F)n(Cc2cccc(Cl)c2)c1=O,i,-12,i,i,i,nt,nt
CCOC(=O)N/N=C\c1ccc(OC/C=C/c2ccccc2)cc1,i,-9,i,i,i,nt,nt
COc1ccc(/C=C2\Sc3ccc(C(=O)N4CCc5ccccc5C4)cc3N(C)C2=O)cc1,i,-13,i,nt,i,nt,nt
CCN1CCN(c2c(/C=C3\SC(=S)N(Cc4ccco4)C3=O)c(C)c(C#N)c(=O)n2C)CC1,i,-37,i,-16*,7*,141*,0.089*
O=C(CN(Cc1ccco1)C(=O)CCC(=O)Nc1ccccn1)NCc1ccccc1,i,-3,i,i,i,nt,nt
CCC(C)NS(=O)(=O)c1ccc(S(=O)(=O)N2CCCC3(CCCCC3)C2)cc1 (centres undefined),i,-10,i,-9*,i,118*,0.14*
O=C(CSC1=N/C(=C/c2ccco2)C(=O)N1c1ccc(OC(F)F)cc1)NC1CCS(=O)(=O)C1 (centres undefined),i,-10,i,-8.9*,i,83*,i
CCN(CC)C1=N/C(=C\c2ccco2)C(=O)N1c1ccccc1,i,-12,i,i,i,nt,nt
CCCCN(Cc1ccco1)C(=O)C1CCCN(c2ncnc3c2nc2n3CCCCC2)C1 (centres undefined),i,-15,i,-11*,i,97*,i
CC(C)(C)c1ccc(OCC(=O)N/N=C/C2CC=CCC2)cc1 (centres undefined),-7.2*,-5,i,-10*,i,96*,i
CCOC(=O)CN1C(=O)N[C@@H](CCc2ccccc2)[C@H](C(C)=O)[C@H]1C,i,-8,i,i,i,nt,nt
SMILES,KCNK9 block,hERG protect,KCNQ1 act,KCNK3 inh,KCNQ1 block,KCNK3 confirm,KCNK3 uninduced
O=C1C2C(c3cccc(/C=C/c4ccccc4)c3)CC=CC2C(c2ccc3ccccc3c2)N1Cc1ccccc1 (centres undefined),i,-8,i,i,i,nt,nt
COc1ccc(C(=O)OCCOc2ccccc2C(C)=O)c(O)c1,i,-9,i,-9.8*,i,119*,0.14*
COCCn1c(COc2cccc(OC)c2)nnc1SCC(=O)NC1CCCC1,i,-2,i,i,i,nt,nt
Cc1ccc(-c2cnc(-c3ccccc3C(=O)O)o2)cc1,i,-14,i,i,i,nt,nt
Cc1cccc(CC(=O)N2CCCC2)c1,i,-2,i,i,i,nt,nt
O=C1C/C(=C\c2c(F)cccc2Cl)N2CCC1CC2,i,-2,i,i,i,nt,nt
O=C(COc1ccc(Br)cc1CNCCc1ccccc1)NCc1ccccc1,i,-28,i,-11*,7*,102*,i
CCOC(=O)CCSc1nc(C(C)(C)C)cc(C(F)(F)F)c1C#N,i,-13,i,-8.9*,6*,131*,0.13*
COCCN(CC(=O)Nc1cccc(C)c1C)C(=O)c1oc2c(Cl)cccc2c1C,nt,nt,nt,i,nt,nt,nt
CCc1cccc(C)c1NC(=O)CN1CCN(S(=O)(=O)c2ccc(C(C)(C)C)cc2)CC1,i,-15,i,i,i,nt,nt
O=[N+]([O-])c1cccc(/C=N/N2CCN(Cc3ccccc3)CC2)c1,i,-5,i,i,i,nt,nt
O=C(NCc1ccccc1)c1ccc(C(=O)NCc2ccccc2)cc1,nt,nt,nt,i,nt,nt,nt
COc1ccc(NC(=O)c2ccc(COCC(F)(F)C(F)F)cc2)cc1OC,i,-2,i,i,i,nt,nt
CC(=O)NC12CC3CC(C1)CC(C(=O)N1CCN(c4ncccn4)CC1)(C3)C2,i,-8,i,i,i,nt,nt
Cc1cccc(-n2c(SCc3ccc([N+](=O)[O-])cc3)nnc2-c2c[nH]c3ccccc23)c1,i,-18,i,-11*,i,108*,0.15*
Cc1cc(OCC(=O)N2CCc3ccccc3C2)c(C)cc1Br,i,-4,i,-8.8*,i,130*,0.14*
Cc1nn(CCCC(=O)Nc2cc(Oc3ccc(F)cc3)cc([N+](=O)[O-])c2)c(C)c1[N+](=O)[O-],i,-9,i,-8.9*,i,125*,i
Cc1ccc(S(=O)(=O)/C(C#N)=C/c2c(N3CCOCC3)nc3c(C)cccn3c2=O)cc1,i,-7,i,i,i,nt,nt
CCOC(=O)CNC(=S)N(Cc1cccs1)C1CCCC1,i,-8,i,i,i,nt,nt
c1ccc2c(c1)Nc1cc3ccccc3cc1O2,nt,nt,nt,i,nt,nt,nt
